Values belong to the compound of their own block, whether it stands above or below them. The source made the active and inactive calls. The calls are words filed in the database; no cut-off is given here.
Tests used:
[1] = molecular target: T1, Serine/threonine-protein kinase D2 (Homo sapiens) (UniProt Q9BZL6); test: Inhibition of human PRKD2 (519 to 838 residues) expressed in bacterial expression system assessed as enzyme activity at 10 uM by KINOMEScan assay relative to control; set-up: scale not given: the % may be the effect or the level left
T1 sequence (whole entry): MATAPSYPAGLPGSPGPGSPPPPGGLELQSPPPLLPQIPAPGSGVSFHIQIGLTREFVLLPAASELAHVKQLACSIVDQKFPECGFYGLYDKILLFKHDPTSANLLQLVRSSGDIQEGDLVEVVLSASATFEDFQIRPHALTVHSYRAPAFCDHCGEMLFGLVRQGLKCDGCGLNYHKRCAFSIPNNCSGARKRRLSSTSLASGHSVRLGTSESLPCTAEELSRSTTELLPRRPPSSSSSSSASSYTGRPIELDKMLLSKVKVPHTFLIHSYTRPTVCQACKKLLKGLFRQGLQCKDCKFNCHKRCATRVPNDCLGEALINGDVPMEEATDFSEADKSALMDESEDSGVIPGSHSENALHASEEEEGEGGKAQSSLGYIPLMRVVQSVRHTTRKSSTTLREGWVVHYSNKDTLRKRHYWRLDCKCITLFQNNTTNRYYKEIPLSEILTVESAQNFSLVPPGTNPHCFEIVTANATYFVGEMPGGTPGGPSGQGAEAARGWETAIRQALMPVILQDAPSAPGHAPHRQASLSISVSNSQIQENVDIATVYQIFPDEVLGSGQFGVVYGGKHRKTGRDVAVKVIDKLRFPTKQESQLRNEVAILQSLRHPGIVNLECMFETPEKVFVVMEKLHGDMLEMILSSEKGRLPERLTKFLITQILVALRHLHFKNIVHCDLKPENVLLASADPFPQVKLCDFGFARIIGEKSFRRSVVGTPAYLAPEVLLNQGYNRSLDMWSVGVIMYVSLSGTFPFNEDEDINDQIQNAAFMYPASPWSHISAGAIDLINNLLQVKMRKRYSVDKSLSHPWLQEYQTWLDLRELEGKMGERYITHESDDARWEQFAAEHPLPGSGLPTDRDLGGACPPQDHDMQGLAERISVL
In short: (§1)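 In vitro ATP-site competition binding assay across a panel of 456 kinases, with compound tested at 1 and 10 μM.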

[2] = molecular target: T1, Serine/threonine-protein kinase D2 (Homo sapiens); test: Inhibition of human PRKD2 (519 to 838 residues) expressed in bacterial expression system assessed as enzyme activity at 1 uM by KINOMEScan assay relative to control; set-up: scale not given: the % may be the effect or the level left; in short: as §1
[3] = molecular target: Heterogeneous nuclear ribonucleoproteins A2/B1 (Homo sapiens) (UniProt P22626); test: Binding affinity to HNRNPA2B1 in human NCI-H23 cells at 1 uM by mass spectrometry based pull down assay; type: cell-based
[4] = molecular target: Protein diaphanous homolog 1 (Homo sapiens) (UniProt O60610); test: Binding affinity to DIAPH1 in human NCI-H358 cells at 1 uM by mass spectrometry based pull down assay; type: cell-based
[5] = molecular target: T2, 80S Ribosome (Homo sapiens) (UniProt P08865+P42677+P62753+P15880+P23396+P61247+P62701+P22090+P46782+P62081+P62241+P46781+P46783+P62280+P25398+P62277+P62263+P62841+P62244+P62249+P08708+P62269+P39019+P60866+P63220+P62266+P62847+P62851+P62854+P62979+P62857+P62273+P62861+P39023+P36578+P46777+Q02878+P18124+P62424+P62917+P32969+P27635+P62906+P62913+P30050+P26373+P40429+P50914+P61313+P18621+Q07020+Q02543+P84098+P46778+P35268+P62829+P62750+P83731+P61254+P61353+P46776+P46779+P47914+P62888+P62899+P62910+P49207+P42766+P18077+Q9Y3U8+P83881+P61927+P61513+P63173+P62891+P62945+P05388+P05386); test: Binding affinity to RPL26 in human NCI-H358 cells at 1 uM by mass spectrometry based pull down assay; type: cell-based
NCI-H23 = test: Binding affinity to PSMA5 in human NCI-H23 cells at 1 uM by mass spectrometry based pull down assay; type: cell-based
[6] = molecular target: Mitogen-activated protein kinase 1 (Homo sapiens) (UniProt P28482); test: Binding affinity to MAPK1 in human NCI-H23 cells at 1 uM by mass spectrometry based pull down assay; type: cell-based
[7] = molecular target: Ribonucleoside-diphosphate reductase large subunit (Homo sapiens) (UniProt P23921); test: Binding affinity to RRM1 in human NCI-H358 cells at 1 uM by mass spectrometry based pull down assay; type: cell-based
[8] = molecular target: T2, 80S Ribosome (Homo sapiens); test: Binding affinity to RPL17 in human NCI-H358 cells at 1 uM by mass spectrometry based pull down assay; type: cell-based
[9] = molecular target: Phosphatidylinositol 3-kinase catalytic subunit type 3 (Homo sapiens) (UniProt Q8NEB9); test: Binding affinity to PIK3C3 in human NCI-H23 cells at 1 uM by mass spectrometry based pull down assay; type: cell-based
[10] = molecular target: E3 ubiquitin-protein ligase TRIM33 (Homo sapiens) (UniProt Q9UPN9); test: Binding affinity to TRIM33 in human NCI-H23 cells at 1 uM by mass spectrometry based pull down assay; type: cell-based
[11] = molecular target: Aldehyde dehydrogenase X, mitochondrial (Homo sapiens) (UniProt P30837); test: Binding affinity to ALDH1B1 in human NCI-H23 cells at 1 uM by mass spectrometry based pull down assay; type: cell-based
In short: (§2)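 NCI-H23 or NCI-H358 cells were grown and lysed. Lysates were incubated overnight at 4 °C with 1 μM biotinylated covalent probe or DMSO, then pulled down on streptavidin beads. Proteins were run on polyacrylamide gels and stained with Coomassie. Bands were excised, digested and identified by mass spectrometry.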

[12] = molecular target: 5'-nucleotidase domain-containing protein 1 (Homo sapiens) (UniProt Q5TFE4); test: Binding affinity to NT5DC1 in human NCI-H23 cells at 1 uM by mass spectrometry based pull down assay; type: cell-based
[13] = molecular target: ATP-citrate synthase (Homo sapiens) (UniProt P53396); test: Binding affinity to ACLY in human NCI-H23 cells at 1 uM by mass spectrometry based pull down assay; type: cell-based; in short: as §2
[14] = molecular target: Prostaglandin reductase 1 (Homo sapiens) (UniProt Q14914); test: Binding affinity to PTGR1 in human NCI-H23 cells at 1 uM by mass spectrometry based pull down assay; type: cell-based
[15] = molecular target: Serine/threonine-protein kinase TBK1 (Homo sapiens) (UniProt Q9UHD2); test: Inhibition of TBK1 in human SKCO1 cells at 1 uM after 4 hrs using biotin labeled TGDLFAIKVFNNISFLRPVDVQMR probe by mass-spectrometric analysis relative to control; type: cell-based
Sequence of Serine/threonine-protein kinase TBK1 (Homo sapiens) (Q9UHD2 whole entry): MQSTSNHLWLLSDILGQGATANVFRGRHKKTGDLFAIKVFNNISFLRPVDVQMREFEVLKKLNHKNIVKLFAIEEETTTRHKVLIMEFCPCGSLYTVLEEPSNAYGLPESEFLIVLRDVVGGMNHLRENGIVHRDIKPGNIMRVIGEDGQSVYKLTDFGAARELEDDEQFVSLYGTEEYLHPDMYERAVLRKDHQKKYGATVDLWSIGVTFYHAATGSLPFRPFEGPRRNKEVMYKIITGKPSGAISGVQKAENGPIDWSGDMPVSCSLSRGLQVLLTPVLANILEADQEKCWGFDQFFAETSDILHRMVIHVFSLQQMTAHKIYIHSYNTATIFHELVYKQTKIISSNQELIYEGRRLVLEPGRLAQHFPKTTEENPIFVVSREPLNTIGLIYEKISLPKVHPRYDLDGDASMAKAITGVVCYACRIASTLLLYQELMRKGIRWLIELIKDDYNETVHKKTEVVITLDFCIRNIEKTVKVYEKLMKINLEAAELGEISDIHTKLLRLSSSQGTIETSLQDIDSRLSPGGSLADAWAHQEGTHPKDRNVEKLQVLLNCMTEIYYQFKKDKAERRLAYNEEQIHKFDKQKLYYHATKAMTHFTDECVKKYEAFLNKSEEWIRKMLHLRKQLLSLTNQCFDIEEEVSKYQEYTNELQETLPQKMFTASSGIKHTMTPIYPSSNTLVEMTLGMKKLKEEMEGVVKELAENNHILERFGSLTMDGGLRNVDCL

Sequence of Aldehyde dehydrogenase X, mitochondrial (Homo sapiens) (P30837 whole entry): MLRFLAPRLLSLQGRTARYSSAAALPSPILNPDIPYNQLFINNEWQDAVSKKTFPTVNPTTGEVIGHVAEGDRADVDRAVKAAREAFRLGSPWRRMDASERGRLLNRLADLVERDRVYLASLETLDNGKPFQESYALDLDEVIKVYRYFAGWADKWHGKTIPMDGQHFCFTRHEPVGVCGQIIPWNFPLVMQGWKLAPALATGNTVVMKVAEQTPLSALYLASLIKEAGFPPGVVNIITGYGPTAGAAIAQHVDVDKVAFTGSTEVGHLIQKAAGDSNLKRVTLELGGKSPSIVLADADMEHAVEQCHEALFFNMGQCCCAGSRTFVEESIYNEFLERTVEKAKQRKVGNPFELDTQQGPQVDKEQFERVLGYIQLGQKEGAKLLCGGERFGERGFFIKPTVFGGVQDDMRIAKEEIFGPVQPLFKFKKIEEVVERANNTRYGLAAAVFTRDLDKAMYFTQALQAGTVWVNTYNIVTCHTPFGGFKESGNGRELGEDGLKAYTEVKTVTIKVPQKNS
Sequence of 5'-nucleotidase domain-containing protein 1 (Homo sapiens) (Q5TFE4 whole entry, the tested form may be a part): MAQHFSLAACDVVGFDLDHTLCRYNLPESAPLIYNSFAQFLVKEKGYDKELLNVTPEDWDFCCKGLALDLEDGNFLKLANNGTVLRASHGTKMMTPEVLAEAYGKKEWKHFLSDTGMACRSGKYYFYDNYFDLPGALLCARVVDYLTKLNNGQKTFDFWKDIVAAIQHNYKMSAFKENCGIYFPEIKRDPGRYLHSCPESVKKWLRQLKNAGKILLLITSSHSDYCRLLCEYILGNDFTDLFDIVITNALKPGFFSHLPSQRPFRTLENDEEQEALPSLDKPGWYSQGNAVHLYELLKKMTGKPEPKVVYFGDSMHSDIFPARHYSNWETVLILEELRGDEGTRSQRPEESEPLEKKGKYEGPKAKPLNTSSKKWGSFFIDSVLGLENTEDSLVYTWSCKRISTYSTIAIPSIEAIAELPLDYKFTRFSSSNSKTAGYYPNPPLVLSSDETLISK
Sequence of Ribonucleoside-diphosphate reductase large subunit (Homo sapiens) (P23921 whole entry): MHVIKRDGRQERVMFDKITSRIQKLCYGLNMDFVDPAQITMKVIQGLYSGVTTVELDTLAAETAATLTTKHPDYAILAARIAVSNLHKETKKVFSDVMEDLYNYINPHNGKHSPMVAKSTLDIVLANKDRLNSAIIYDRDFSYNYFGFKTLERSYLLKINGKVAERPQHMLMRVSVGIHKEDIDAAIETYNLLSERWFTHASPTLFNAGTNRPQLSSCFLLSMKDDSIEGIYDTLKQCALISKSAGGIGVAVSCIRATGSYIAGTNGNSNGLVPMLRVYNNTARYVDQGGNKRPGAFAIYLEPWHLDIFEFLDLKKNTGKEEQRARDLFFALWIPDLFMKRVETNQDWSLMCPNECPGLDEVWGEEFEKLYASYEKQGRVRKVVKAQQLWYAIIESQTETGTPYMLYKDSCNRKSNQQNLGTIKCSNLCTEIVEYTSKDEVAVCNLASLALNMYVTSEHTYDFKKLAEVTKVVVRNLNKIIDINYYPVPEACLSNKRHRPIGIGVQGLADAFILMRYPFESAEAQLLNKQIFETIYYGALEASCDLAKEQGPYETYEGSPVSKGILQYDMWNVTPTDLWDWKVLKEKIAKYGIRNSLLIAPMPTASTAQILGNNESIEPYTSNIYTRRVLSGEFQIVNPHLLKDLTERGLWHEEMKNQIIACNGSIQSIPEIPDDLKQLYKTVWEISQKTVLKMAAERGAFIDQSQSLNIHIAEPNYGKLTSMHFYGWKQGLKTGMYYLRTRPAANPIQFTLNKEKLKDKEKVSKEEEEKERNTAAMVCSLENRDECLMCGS
Sequence of Prostaglandin reductase 1 (Homo sapiens) (Q14914 whole entry): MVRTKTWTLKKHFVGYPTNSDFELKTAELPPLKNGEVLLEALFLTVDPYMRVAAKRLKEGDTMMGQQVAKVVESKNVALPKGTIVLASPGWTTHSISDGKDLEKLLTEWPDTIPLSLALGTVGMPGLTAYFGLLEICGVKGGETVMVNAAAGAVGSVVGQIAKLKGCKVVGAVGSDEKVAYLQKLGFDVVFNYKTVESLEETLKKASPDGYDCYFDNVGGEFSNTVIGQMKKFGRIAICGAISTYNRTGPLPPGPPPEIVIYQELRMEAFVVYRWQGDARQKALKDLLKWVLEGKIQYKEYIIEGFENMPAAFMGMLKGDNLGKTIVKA
Sequence of ATP-citrate synthase (Homo sapiens) (P53396 whole entry): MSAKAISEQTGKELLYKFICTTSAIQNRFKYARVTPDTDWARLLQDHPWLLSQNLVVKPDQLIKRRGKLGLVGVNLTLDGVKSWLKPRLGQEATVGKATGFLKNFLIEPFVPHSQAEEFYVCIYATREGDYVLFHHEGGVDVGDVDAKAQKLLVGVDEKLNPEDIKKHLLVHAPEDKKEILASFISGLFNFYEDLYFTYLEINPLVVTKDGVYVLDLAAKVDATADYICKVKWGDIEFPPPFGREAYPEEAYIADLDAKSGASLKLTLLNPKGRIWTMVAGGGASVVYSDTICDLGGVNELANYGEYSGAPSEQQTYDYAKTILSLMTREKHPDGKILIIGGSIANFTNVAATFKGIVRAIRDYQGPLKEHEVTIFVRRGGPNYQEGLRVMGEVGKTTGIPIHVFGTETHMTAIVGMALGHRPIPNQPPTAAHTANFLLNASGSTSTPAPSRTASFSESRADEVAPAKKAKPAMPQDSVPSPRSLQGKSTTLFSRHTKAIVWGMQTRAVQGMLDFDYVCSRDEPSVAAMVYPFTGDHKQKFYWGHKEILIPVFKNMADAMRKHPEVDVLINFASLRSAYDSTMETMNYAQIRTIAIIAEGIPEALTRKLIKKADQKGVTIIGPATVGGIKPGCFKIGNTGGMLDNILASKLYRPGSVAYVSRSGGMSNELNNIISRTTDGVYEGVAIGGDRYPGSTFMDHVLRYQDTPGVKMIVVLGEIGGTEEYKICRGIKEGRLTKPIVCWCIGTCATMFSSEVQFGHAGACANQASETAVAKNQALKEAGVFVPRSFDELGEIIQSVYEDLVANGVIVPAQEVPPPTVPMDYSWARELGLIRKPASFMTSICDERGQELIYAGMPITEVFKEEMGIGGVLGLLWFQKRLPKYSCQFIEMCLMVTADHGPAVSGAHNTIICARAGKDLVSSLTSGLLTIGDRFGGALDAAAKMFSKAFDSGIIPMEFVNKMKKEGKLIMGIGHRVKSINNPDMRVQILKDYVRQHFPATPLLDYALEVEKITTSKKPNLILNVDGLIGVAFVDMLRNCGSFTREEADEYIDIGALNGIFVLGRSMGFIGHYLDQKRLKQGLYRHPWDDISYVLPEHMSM
Sequence of E3 ubiquitin-protein ligase TRIM33 (Homo sapiens) (Q9UPN9 whole entry): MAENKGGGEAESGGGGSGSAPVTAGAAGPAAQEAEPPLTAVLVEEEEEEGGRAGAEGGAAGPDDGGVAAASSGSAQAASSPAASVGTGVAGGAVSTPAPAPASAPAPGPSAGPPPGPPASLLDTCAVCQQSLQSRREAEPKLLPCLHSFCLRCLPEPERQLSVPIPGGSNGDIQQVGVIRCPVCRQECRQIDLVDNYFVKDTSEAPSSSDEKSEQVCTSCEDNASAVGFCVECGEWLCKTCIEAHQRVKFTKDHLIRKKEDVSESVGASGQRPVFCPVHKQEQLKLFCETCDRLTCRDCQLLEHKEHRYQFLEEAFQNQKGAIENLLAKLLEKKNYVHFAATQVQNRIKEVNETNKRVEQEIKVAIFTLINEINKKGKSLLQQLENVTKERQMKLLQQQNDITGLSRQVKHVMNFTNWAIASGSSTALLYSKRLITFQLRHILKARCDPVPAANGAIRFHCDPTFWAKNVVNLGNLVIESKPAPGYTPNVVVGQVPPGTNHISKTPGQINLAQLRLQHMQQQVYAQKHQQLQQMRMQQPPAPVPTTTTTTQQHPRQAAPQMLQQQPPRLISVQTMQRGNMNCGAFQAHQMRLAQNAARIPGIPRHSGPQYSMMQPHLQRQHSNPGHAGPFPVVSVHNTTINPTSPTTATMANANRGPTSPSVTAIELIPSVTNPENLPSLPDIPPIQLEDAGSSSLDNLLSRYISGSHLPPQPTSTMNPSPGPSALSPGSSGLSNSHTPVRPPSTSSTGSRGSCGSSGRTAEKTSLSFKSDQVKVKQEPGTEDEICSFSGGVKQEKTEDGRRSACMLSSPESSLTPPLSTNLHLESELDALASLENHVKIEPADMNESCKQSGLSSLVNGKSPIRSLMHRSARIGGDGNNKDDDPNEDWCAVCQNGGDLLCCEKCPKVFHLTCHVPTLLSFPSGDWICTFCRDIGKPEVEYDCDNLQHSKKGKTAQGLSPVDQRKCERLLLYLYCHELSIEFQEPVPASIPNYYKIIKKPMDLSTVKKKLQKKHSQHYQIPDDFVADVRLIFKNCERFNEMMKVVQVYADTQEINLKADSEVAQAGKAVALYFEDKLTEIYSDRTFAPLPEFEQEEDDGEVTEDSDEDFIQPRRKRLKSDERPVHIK

Compound: COc1cc(O)c2c(c1)/C=C/C[C@H](O)[C@H](O)C(=O)/C=C\C[C@H](C)OC2=O
Activity [1]: 2.5%
Activity [2]: 72%

Activity [3]: Active
Activity [4]: Active
Activity [5]: Active
Activity [6]: Active
Activity [7]: Active
Activity [8]: Active
Activity [9]: Active
Activity [10]: Active
Activity [11]: Active
Activity [12]: Active
Activity [13]: Active
Activity [14]: Active
Compound: C=CC(=O)Nc1ccccc1Nc1nc(Nc2ccc(N3CCN(CCOCCOCCOCCNC(=O)CCCC[C@@H]4SC[C@@H]5NC(=O)N[C@@H]54)CC3)cc2)ncc1Cl
Activity (NCI-H23): Active

Compound: C=CC(=O)Nc1ccccc1Nc1nc(Nc2ccc(N3CCN(C)CC3)cc2)ncc1Cl
inhibition [15]: 61%

Reference: ChEMBL document CHEMBL4118021, “Studies of TAK1-centered polypharmacology with novel covalent TAK1 inhibitors” (Bioorg Med Chem, 2017)
